Source: ChEMBL document CHEMBL1139576, “Synthesis and biological evaluation of benzothiazole derivatives as potent antitumor agents” (Bioorg Med Chem Lett, 2005)
Values after ≈ are worked out from the molar mass of the structure shown.

tested on: Mus musculus; test: In vivo percent inhibitory effect on tumor growth after 11 days against mouse Lewis lung carcinoma xenograft model (LLC) at the dose of 40 mg/kg/shot; (Schedule day=1,4,7); type: functional; conditions: 264 h, read-out: TGI
How it was run: (§1)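 Mouse Lewis lung carcinoma was inoculated subcutaneously into BDF1 female mice (n = 6) on day 0. Dosing was iv in 10% DMA/10% HCO60 (polyoxyethylene hydrogenated castor oil 60)/80% saline on the stated schedule. Tumor growth inhibition (%) was based on tumor volume at day 11, with significance by t test (p < 0.05).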

Row | Structure (SMILES) | inhibition in vivo at 40 mg/kg
1 | O=C(Nc1ccc2nc(NC(=O)C3CCCCC3)sc2c1)c1c(Cl)cccc1Cl | 35%
2 | Cn1ncc([N+](=O)[O-])c1C(=O)Nc1ccc2nc(NC(=O)C3CCCCC3)sc2c1 | 15%

tested on: WI-38 VA13; test: Cytotoxicity against tumorigenic cell line WI-38 VA-13 subline 2RA (VA-13);no cytotoxicity against parental cell line WI-38; type: functional, cell-based; conditions: Homo sapiens

Row | Structure (SMILES) | EC50
3 | C=CCOC(=O)Nc1ccc2nc(NC(=O)C3CCCCC3)sc2c1 | 0.58 µg/mL (≈ 1.61 µM)
4 | CCCC(=O)Nc1nc2ccc(NC(=O)c3c(Cl)cccc3Cl)cc2s1 | 0.01 µg/mL (≈ 0.0245 µM)
5 | Cc1[nH][n+](C)c(C)c1C(=O)Nc1ccc2nc(NC(=O)C3CCCCC3)sc2c1 | 0.012 µg/mL
6 | CCCCCNc1nc2ccc(NC(=O)c3c(Cl)cccc3Cl)cc2s1 | 0.27 µg/mL (≈ 0.661 µM)
7 | COc1ccc(Nc2nc3ccc(NC(=O)c4c(Cl)cccc4Cl)cc3s2)cc1 | 0.87 µg/mL (≈ 1.96 µM)
8 | CCCCOc1ccc(S(=O)(=O)Nc2ccc3nc(NC(=O)C4CCCCC4)sc3c2)cc1 | 0.75 µg/mL (≈ 1.54 µM)
9 | CC(=O)Nc1ccc2nc(NC(=O)C3CCCCC3)sc2c1 | 2.7 µg/mL (≈ 8.51 µM)
10 | CCNC(=O)Nc1nc2ccc(NC(=O)c3c(Cl)cccc3Cl)cc2s1 | 0.032 µg/mL (≈ 0.0782 µM)
11 | Cc1cccc(C)c1NC(=O)Nc1ccc2nc(NC(=O)C3CCCCC3)sc2c1 | 0.56 µg/mL (≈ 1.33 µM)
12 | O=C(Nc1ccc2nc(NC(=O)C3CCCCC3)sc2c1)c1c(Cl)cccc1Cl | 0.015 µg/mL (≈ 0.0335 µM)
13 | NCCC(=O)Nc1nc2ccc(NC(=O)c3c(Cl)cccc3Cl)cc2s1 | 5.3 µg/mL (≈ 12.9 µM)
14 | O=C(Nc1ccc2nc(NCC3CCCCC3)sc2c1)c1c(Cl)cccc1Cl | 4.3 µg/mL (≈ 9.9 µM)
15 | CCCC(C)C(=O)Nc1ccc2nc(NC(=O)C3CCCCC3)sc2c1 (stereo not drawn) | 0.14 µg/mL (≈ 0.375 µM)
16 | CCCCCCNC(=O)Nc1nc2ccc(NC(=O)c3c(Cl)cccc3Cl)cc2s1 | 0.29 µg/mL (≈ 0.623 µM)
17 | CC(C)(C)OC(=O)Nc1nc2ccc(NC(=O)c3c(Cl)cccc3Cl)cc2s1 | 0.027 µg/mL (≈ 0.0616 µM)
18 | Cc1ccccc1C(=O)Nc1ccc2nc(NC(=O)C3CCCCC3)sc2c1 | 0.085 µg/mL (≈ 0.216 µM)
19 | CCCOC(=O)Nc1nc2ccc(NC(=O)c3c(Cl)cccc3Cl)cc2s1 | 0.0025 µg/mL (≈ 0.00589 µM)
20 | CCOC(=O)Nc1nc2cc(NC(=O)c3c(Cl)cccc3Cl)ccc2s1 | 2.5 µg/mL (≈ 6.09 µM)
21 | COCCOC(=O)Nc1nc2ccc(NC(=O)c3c(Cl)cccc3Cl)cc2s1 | 0.011 µg/mL (≈ 0.025 µM)
22 | CC(C)COC(=O)Nc1nc2ccc(NC(=O)c3c(Cl)cccc3Cl)cc2s1 | 0.0035 µg/mL (≈ 0.00798 µM)
23 | O=C(Nc1ccc2nc(NC(=O)C3CCCCC3)sc2c1)c1cccc(Oc2ccccc2)c1 | > 4 µg/mL

Row | Structure (SMILES) | EC50
24 | O=C(Nc1ccc2nc(NC(=O)C3CCCCC3)sc2c1)c1cccnc1Cl | 0.075 µg/mL (≈ 0.181 µM)
25 | N#Cc1cccc(C(=O)Nc2ccc3nc(NC(=O)C4CCCCC4)sc3c2)c1 | 0.52 µg/mL (≈ 1.29 µM)
26 | O=C(Nc1ccc2nc(NC(=O)C3CCCCC3)sc2c1)c1ccccc1C(F)(F)F | 0.024 µg/mL (≈ 0.0536 µM)
27 | O=C(Nc1nc2ccc(NC(=S)Nc3ccc4c(c3)OCCO4)cc2s1)C1CCCCC1 | 1.6 µg/mL (≈ 3.41 µM)
28 | CCOC(=O)Nc1nc2ccc(NC(=O)c3c(Cl)cccc3Cl)cc2s1 | 0.0026 µg/mL (≈ 0.00634 µM)
29 | O=C(Nc1ccc2nc(NC(=O)C3CC3)sc2c1)c1c(Cl)cccc1Cl | 0.013 µg/mL (≈ 0.032 µM)
30 | CC(C)OC(=O)Nc1nc2ccc(NC(=O)c3c(Cl)cccc3Cl)cc2s1 | 0.0026 µg/mL (≈ 0.00613 µM)
31 | COc1cccc(Nc2nc3ccc(NC(=O)c4c(Cl)cccc4Cl)cc3s2)c1 | > 7.2 µg/mL
32 | O=C(O)CCC(=O)Nc1nc2ccc(NC(=O)c3c(Cl)cccc3Cl)cc2s1 | > 6.6 µg/mL
33 | CC(C)NC(=O)Nc1nc2ccc(NC(=O)c3c(Cl)cccc3Cl)cc2s1 | 0.03 µg/mL (≈ 0.0709 µM)
34 | COC(=O)Nc1nc2ccc(NC(=O)c3c(Cl)cccc3Cl)cc2s1 | 0.0095 µg/mL (≈ 0.024 µM)
35 | O=C(NCc1ccccc1)Nc1nc2ccc(NC(=O)c3c(Cl)cccc3Cl)cc2s1 | 0.15 µg/mL (≈ 0.318 µM)
36 | Cc1coc(C)c1C(=O)Nc1ccc2nc(NC(=O)C3CCCCC3)sc2c1 | 2.7 µg/mL (≈ 6.79 µM)
37 | O=C(Nc1ccc2nc(NC(=O)C3CCCCC3)sc2c1)c1c(F)cccc1C(F)(F)F | 0.032 µg/mL (≈ 0.0687 µM)
38 | CC(=O)Nc1nc2ccc(NC(=O)c3c(Cl)cccc3Cl)cc2s1 | 0.6 µg/mL (≈ 1.58 µM)
39 | O=C(NCCc1ccccc1)Nc1ccc2nc(NC(=O)C3CCCCC3)sc2c1 | 0.7 µg/mL (≈ 1.66 µM)
40 | N#Cc1ccc(C(=O)Nc2ccc3nc(NC(=O)C4CCCCC4)sc3c2)cc1 | 3.3 µg/mL (≈ 8.16 µM)
41 | Cn1nccc1C(=O)Nc1ccc2nc(NC(=O)C3CCCCC3)sc2c1 | 0.58 µg/mL (≈ 1.51 µM)
42 | COc1ccc(C(=O)Nc2ccc3nc(NC(=O)C4CCCCC4)sc3c2)cc1 | 4.9 µg/mL (≈ 12 µM)
43 | Cc1ccc(F)cc1S(=O)(=O)Nc1ccc2nc(NC(=O)C3CCCCC3)sc2c1 | 0.7 µg/mL (≈ 1.56 µM)
44 | O=C(Nc1ccc2nc(NC(=O)C3CCCCC3)sc2c1)c1ccccc1F | 0.14 µg/mL (≈ 0.352 µM)

Row | Structure (SMILES) | EC50
45 | Cc1cc(C(=O)Nc2ccc3nc(NC(=O)C4CCCCC4)sc3c2)c(C)n1C | > 6.2 µg/mL
46 | O=C(Nc1ccc2nc(NC(=O)C3CCCCC3)sc2c1)c1ccc(Cl)cc1Cl | > 4 µg/mL
47 | O=C(Nc1nc2ccc(NC(=O)C3CCCO3)cc2s1)C1CCCCC1 (stereo not drawn) | 1.3 µg/mL (≈ 3.48 µM)
48 | Cc1cc(C(=O)Nc2ccc3nc(NC(=O)C4CCCCC4)sc3c2)n(C)n1 | 0.12 µg/mL (≈ 0.302 µM)
49 | O=C(Nc1nc2ccc(N/C(S)=N/c3ccccc3OC(F)(F)F)cc2s1)C1CCCCC1 | 2.3 µg/mL (≈ 4.65 µM)
50 | O=C(Nc1ccc2nc(NC(=O)C3CCCCC3)sc2c1)c1cccc(F)c1 | 0.64 µg/mL (≈ 1.61 µM)
51 | O=C(Nc1ccc2nc(NC(=O)C3CCCCC3)sc2c1)c1ccccc1Cl | 0.025 µg/mL (≈ 0.0604 µM)
52 | CCCCCCCC(=O)Nc1nc2ccc(NC(=O)c3c(Cl)cccc3Cl)cc2s1 | 0.18 µg/mL (≈ 0.388 µM)
53 | O=C(Nc1ccc2nc(NC(=O)C3CCC3)sc2c1)c1c(Cl)cccc1Cl | 0.013 µg/mL (≈ 0.0309 µM)
54 | Cn1ncc([N+](=O)[O-])c1C(=O)Nc1ccc2nc(NC(=O)C3CCCCC3)sc2c1 | 0.026 µg/mL (≈ 0.0607 µM)
55 | O=C(Nc1nc2ccc(NC(=O)c3c(Cl)cccc3Cl)cc2s1)Oc1ccccc1 | 1.1 µg/mL (≈ 2.4 µM)
56 | CC(C)CC(=O)Nc1nc2ccc(NC(=O)c3c(Cl)cccc3Cl)cc2s1 | 0.012 µg/mL (≈ 0.0284 µM)
57 | Cc1ccc(C(=O)Nc2ccc3nc(NC(=O)C4CCCCC4)sc3c2)cc1 | 5.1 µg/mL (≈ 13 µM)
58 | CCC(C)(C)C(=O)Nc1ccc2nc(NC(=O)C3CCCCC3)sc2c1 | 1 µg/mL (≈ 2.68 µM)
59 | O=C(Nc1ccc2nc(NC(=O)C3CCCCC3)sc2c1)c1ccc(Br)cc1 | > 4 µg/mL
60 | CC(C)COC(=O)Nc1ccc2nc(NC(=O)C3CCCCC3)sc2c1 | 0.72 µg/mL (≈ 1.92 µM)
61 | CCCCNC(=O)Nc1nc2ccc(NC(=O)c3c(Cl)cccc3Cl)cc2s1 | 0.028 µg/mL (≈ 0.064 µM)
62 | COc1ccccc1Nc1nc2ccc(NC(=O)c3c(Cl)cccc3Cl)cc2s1 | > 7.2 µg/mL
63 | O=C(Nc1ccc2nc(NC(=O)C3CCCCC3)sc2c1)c1ccccc1Oc1ccccc1 | 0.1 µg/mL (≈ 0.212 µM)
64 | Cc1nc(C)c(C(=O)Nc2ccc3nc(NC(=O)C4CCCCC4)sc3c2)s1 | 0.39 µg/mL (≈ 0.941 µM)

species on record: Mus musculus; test: Half life time in plasma (concentration); type: functional, organism-based; conditions: not given
How it was run: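 Plasma levels were measured in BDF1 female mice after iv administration at 10 mg/kg, with n = 2 and the mean concentration–time profile reported. The plasma half-life was derived from these profiles.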

Row | Structure (SMILES) | T1/2
65 | O=C(Nc1ccc2nc(NC(=O)C3CCCCC3)sc2c1)c1c(Cl)cccc1Cl | 1.1 h

tested on: Mus musculus; test: Half life time in plasma at a single iv dose of 10 mg/kg; conditions: not given

Row | Structure (SMILES) | T1/2
66 | O=C(Nc1ccc2nc(NC(=O)C3CC3)sc2c1)c1c(Cl)cccc1Cl | 3.29 h

tested on: Mus musculus; test: In vivo percent inhibitory effect on tumor growth after 11 days against mouse Lewis lung carcinoma xenograft model (LLC) at the dose of 5 mg/kg/shot; (Schedule day=1,4,7); type: functional; conditions: 264 h, read-out: TGI; how it was run: as §1

Row | Structure (SMILES) | inhibition in vivo at 5 mg/kg
67 | O=C(Nc1ccc2nc(NC(=O)C3CC3)sc2c1)c1c(Cl)cccc1Cl | 63%

tested on: Mus musculus; test: In vivo percent inhibitory effect on tumor growth after 11 days against mouse Lewis lung carcinoma xenograft model (LLC) at the dose of 20 mg/kg/shot; (Schedule day=1); type: functional; conditions: 264 h, read-out: TGI; how it was run: as §1

Row | Structure (SMILES) | inhibition in vivo at 20 mg/kg
68 | O=C(Nc1ccc2nc(NC(=O)C3CC3)sc2c1)c1c(Cl)cccc1Cl | 68%
